ABHD5 PLIN5 PPI = ABHD5-PLIN5 interaction inhibitors, primary screen, cell lysate, split luciferase complementation, luminescence; 360,000 compounds, 0.78% hits; Split G. princeps luciferase complementation, 4 h; inhibition, % at 4 µM;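 active means inhibition above the mean inhibition across every tested compound plus 3 SD, cut at about 22% in these data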;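 further: 0% = DMSO only wells and the 100% control is not disclosed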
Target sequence (Q00G26 whole entry, looked up): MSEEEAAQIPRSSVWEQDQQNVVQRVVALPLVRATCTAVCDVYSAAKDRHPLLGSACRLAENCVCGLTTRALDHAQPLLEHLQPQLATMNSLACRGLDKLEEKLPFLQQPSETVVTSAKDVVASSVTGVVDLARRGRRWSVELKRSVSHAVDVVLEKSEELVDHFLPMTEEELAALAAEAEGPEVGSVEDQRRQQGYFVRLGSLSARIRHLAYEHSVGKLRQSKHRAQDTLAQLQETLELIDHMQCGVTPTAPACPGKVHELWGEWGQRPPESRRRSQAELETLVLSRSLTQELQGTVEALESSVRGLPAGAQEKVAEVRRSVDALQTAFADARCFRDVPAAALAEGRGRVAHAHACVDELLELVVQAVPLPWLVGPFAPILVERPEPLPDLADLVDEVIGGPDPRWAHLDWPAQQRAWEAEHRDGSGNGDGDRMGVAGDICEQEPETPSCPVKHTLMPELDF
Target sequence (Q8WTS1 whole entry, looked up): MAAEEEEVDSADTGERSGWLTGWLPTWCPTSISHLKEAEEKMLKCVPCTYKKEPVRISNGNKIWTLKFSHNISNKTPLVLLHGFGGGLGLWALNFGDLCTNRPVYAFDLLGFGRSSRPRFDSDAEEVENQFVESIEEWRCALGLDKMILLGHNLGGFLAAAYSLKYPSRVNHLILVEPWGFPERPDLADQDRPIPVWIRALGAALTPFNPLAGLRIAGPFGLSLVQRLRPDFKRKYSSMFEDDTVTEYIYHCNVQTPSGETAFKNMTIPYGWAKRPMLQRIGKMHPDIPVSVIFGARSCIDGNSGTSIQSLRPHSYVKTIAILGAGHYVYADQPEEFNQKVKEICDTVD
NadD block = inhibitors of S. aureus NadD, primary screen, biochemical, colorimetric, uHTS; purified NadD enzyme, colorimetric absorbance read-out; inhibition, % at 20 µM; 360,000 compounds, 0.78% hits; AID 602399, 2012; in the data active means inhibition above about 26%
rCAG RNA binder = binders of r(CAG) RNA repeats, primary screen, biochemical, fluorescence. 370,000 compounds, 1.3% hits. inhibition, % at 3 µM. r(CAG) RNA repeat, TO-PRO-1 dye displacement fluorescence;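 active means inhibition above the plate cutoff, the mean of all test compounds on that plate plus 3 SD, cut at about 35% in these data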;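 further: 0% = DMSO alone and 100% = 100 µM mitoxantrone as full dye displacement; higher means more dye released from RNA so lower well fluorescence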
core dimer inh = inhibitors of HCV core protein dimerization, primary screen, biochemical, TR-FRET, high-throughput. TR-FRET GST/Flag-core106 dimerization, 1536-well. inhibition, % at 5 µM. 300,000 compounds, 0.33% hits;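 active means inhibition above the mean of all tested compounds plus 3 SD, set per screening campaign, cut at about 45% in these data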
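System – GST-tagged and Flag-tagged HCV core protein residues 1-106 · Repeats – one well for each compound · Technique – TR-FRET 671 and 617 nm emission · Doses – one concentration, 5 µM, in 0.5% DMSO · Times – 4 h, 22.5 °C incubation · Also added – Eu donor and XL665 acceptor anti-tag antibodies · Measure – percent inhibition of core106 dimerization signal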
rCAG binder conf = small molecules binding CAG repeat RNA – biochemical, fluorescence, confirmation; shares compounds with rCAG RNA binder; r(CAG) RNA repeat, TO-PRO-1 dye displacement fluorescence; inhibition, % at 3 µM; 4,300 compounds, 70% hits; AID 652065, 2013;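 active means inhibition above a per-plate cutoff, the mean inhibition of sample wells plus 3 SD, cut at about 35% in these data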;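 further: loss of TO-PRO-1 fluorescence as compound displaces dye from 1x1 AA loop RNA; 0% = DMSO only wells and 100% = 100 µM mitoxantrone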
DNA CAG counter = displacement of TO-PRO-1 from CAG DNA duplex, counter-screen for rCAG RNA repeat binder project, biochemical, fluorescence, TO-PRO-1 dye, d(CAG) DNA oligo. shares compounds with rCAG RNA binder. d(CAG) DNA oligo TO-PRO-1 dye displacement. inhibition, % at 3 µM. 4,300 compounds, 94% hits. AID 652068, 2013;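 active means inhibition above its plate's cutoff, the mean test-well inhibition plus 3 SD, cut at about 4.8% in these data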;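 further: 0% = DNA dye mix with DMSO and 100% = 100 µM mitoxantrone; hits displace the dye from DNA and so lower well fluorescence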
* hit, by the source's call; . = no result given; ! = not active in a repeat. Most compounds without a hit are left out; they make up all but 2.6% or so of the library.

SMILES	ABHD5 PLIN5 PPI	NadD block	rCAG RNA binder	core dimer inh	rCAG binder conf	DNA CAG counter
COc1ccc(-n2c(/C=C/c3ccc(O)c(OC)c3)nc3ccccc3c2=O)cc1	-0.6	3.5	6.9	4.0	.	.
COC(=O)C1=Nc2ccccc2/C1=C\c1c(O)n(C)c(=O)n(C)c1=O	12.1	-3.4	3.4	5.9	.	.
Cc1ccc(S(=O)(=O)NP(=O)(Oc2ccccc2)Oc2ccccc2)cc1	-0.6	5.0	40.5*	3.0	36.1*	9.7*
O=C1CC(=O)N(c2ccc(Cl)cc2Cl)C(=O)N1	16.1	10.2	13.6	1.7	.	.
CCOC(=O)c1[nH]c2ccc(OC)cc2c1C(SCC(=O)O)c1ccc(C(F)(F)F)cc1 (configuration not stated)	1.8	-2.2	56.3*	4.2	50.8*	14.4*
CN1C(=O)/C(=C/c2cccn2-c2ccc3ccccc3c2)C(=O)NC1=S	7.4	44.1*	63.0*	64.6*	21.8	15.8*
Cc1ccc(-n2c(O)c(/C=N/c3ncc(Br)cc3Br)c(=O)[nH]c2=O)cc1	17.2	15.6	3.0	11.1	.	.
CC(C)NC1C2CCC(CC2)C1(O)c1ccc(Cl)c(Cl)c1 (configuration not stated)	9.2	-10.3	5.8	.	.	.
COc1ccc(N2C(=O)NC(=O)/C(=C/c3ccc([N+](=O)[O-])s3)C2=O)cc1	-0.3	17.1	68.8*	1.3	50.3*	20.8*
COc1ccc(Cn2c(O)c(/C=N/NC(=O)c3ccccc3O)c(=O)[nH]c2=O)cc1	3.4	3.8	90.9*	11.6	76.3*	36.5*
O=C(N/N=C/c1c(O)n(CCc2ccccc2)c(=O)[nH]c1=O)c1ccccc1O	-1.2	1.7	87.3*	0.7	65.3*	25.4*
COc1cccc(N2C(=O)NC(=O)/C(=C/c3ccc([N+](=O)[O-])s3)C2=O)c1	-3.4	9.7	58.5*	-2.8	43.3*	19.5*
COc1cc2c(cc1OC)-c1c3c(cc4c1[C@@H](C2)N(C)CC4)OCO3	2.7	11.9	1.3	-24.8	.	.
CC(C)COC(=O)c1ccccc1C(=O)OCC(C)C	2.4	-9.5	-6.1	0.0	.	.
Cc1cc(OCC(=O)NCC(O)c2ccccc2)c2c3c(c(=O)oc2c1)CCCC3 (configuration not stated)	-9.9	2.7	1.8	-0.7	.	.
Cn1cc(C(=O)OCC(=O)NC2CCCC2)c2ccccc21	7.1	1.5	0.6	.	.	.
COc1ccc(CCNC2CCCCC2)cc1OC	0.8	5.3	3.3	-0.2	.	.
NC(Cc1ccccc1)[P+](=O)O (configuration not stated)	.	.	0.9	.	.	.
O=C1NC(=O)N(Cc2ccc(F)cc2)C(=O)/C1=C\c1ccc([N+](=O)[O-])s1	-8.9	36.6*	92.7*	-0.4	79.5*	39.6*
COc1ccc(N2C(=O)NC(=O)/C(=C\c3ccc([N+](=O)[O-])s3)C2=O)cc1	-2.1	8.9	76.1*	1.8	54.4*	20.6*
COc1ccc(N2C(=O)/C(=C/C=C/c3ccccc3[N+](=O)[O-])C(=O)NC2=S)cc1	.	.	84.2*	.	77.6*	44.4*
O=P(NS(=O)(=O)c1ccc(Br)cc1)(Oc1ccccc1)Oc1ccccc1	-5.8	3.8	73.0*	10.7	62.9*	25.0*
COc1ccc(CN2C(=O)NC(=O)/C(=C/c3ccc([N+](=O)[O-])s3)C2=O)cc1	-9.6	45.0*	93.7*	-2.2	94.0*	71.5*
COc1ccc(CN2C(=O)CC(=O)NC2=S)cc1	-2.6	-1.7	37.5*	4.0	11.0	4.1
O=C1NC(=O)N(Cc2ccco2)C(=O)/C1=C\c1cccn1CCOc1ccc(Cl)cc1	1.8	16.8	34.9*	0.7	11.3	7.6*
SMILES	ABHD5 PLIN5 PPI	NadD block	rCAG RNA binder	core dimer inh	rCAG binder conf	DNA CAG counter
CCCCn1c(=O)c(C(=O)Nc2ccccc2C)c(O)c2ccccc21	4.8	-6.1	.	-10.1	.	.
S=C=Nc1cccc(C2(N3CCCCC3)CCCCC2)c1	-3.0	-1.8	14.9	0.7	.	.
Cc1ccc(/C=C2\C(=O)NC(=S)N(c3ccccc3F)C2=O)s1	-3.4	15.8	34.9*	-3.0	15.6	8.2*
COC(=O)C1=C(c2cccc3c2S(=O)(=O)c2ccccc2-3)C[C@@H]2CC[C@H]1N2C(=O)N1CCc2cc(OC)c(OC)cc2C1	8.1	-1.3	3.9	.	.	.
Cc1cc(OCC(=O)N[C@@H](Cc2ccccc2)C(=O)O)c2c3c(c(=O)oc2c1)CCCC3	-0.5	4.5	45.6*	4.4	37.1*	7.9*
O=C(NCCCN1CCOCC1)C(Cl)(Cl)Cl	1.9	0.4	6.0	-7.8	.	.
Oc1ccc(/C=N/NP(=S)(c2ccccc2)c2ccccc2)c(O)c1O	-11.5	12.9	36.8*	-0.5	56.0*	27.9*
O=C1CC(=O)N(Cc2ccccc2)C(=O)N1	-13.6	-5.3	3.9	.	.	.
COc1ccccc1N1C(=O)NC(=O)/C(=C/c2ccc([N+](=O)[O-])s2)C1=O	.	.	83.5*	4.1	59.8*	27.8*
CCCCn1c(NS(=O)(=O)c2ccc(C)cc2)c(C(=O)OCC)c2nc3ccccc3nc21	-20.6	22.5	36.1*	14.4	17.5	5.8*
O=C1C2CCCN2C(c2ccncc2)N1c1ccc(Cl)c(Cl)c1 (configuration not stated)	0.3	6.2	2.7	3.1	.	.
O=C(N/N=C/c1c(O)n(Cc2ccc(F)cc2)c(=O)[nH]c1=O)c1ccccc1O	0.2	5.9	84.5*	1.9	67.5*	26.1*
CC(Cc1ccccc1)N(C)CC1C(=O)C2CCC1C2 (configuration not stated)	-7.6	-3.9	1.8	.	.	.
O=C(Cc1ccccc1)Oc1ccccc1N1C(=O)CCC1=O	2.4	5.9	0.4	-3.3	.	.
O=C1CC(=O)N(Cc2ccccc2)C(=O)N1Cc1ccccc1	0.1	-1.5	46.3*	.	8.7	6.3*
O=C(O)C1CC2(Cl)C(Cl)=C(Cl)C1(Cl)C2(Cl)Cl (configuration not stated)	-5.1	-3.7	8.0	.	.	.
Cn1cccc1/C=C1/C(=O)NC(=O)N(C(C)(C)C)C1=O	10.0	-2.9	2.9	-3.1	.	.
CN(C)[C@@H]1C(=O)C(C(N)=O)=C(O)[C@@]2(O)C(=O)C3=C(O)c4c(O)cccc4[C@@](C)(O)[C@H]3[C@H](O)[C@@H]12	-5.9	38.5*!	69.6*	34.7	67.2*	34.1*
COc1ccc(-n2c(CNCCc3ccc(C)cc3)nc3ccccc3c2=O)cc1	-2.2	-2.7	-5.5	5.5	.	.
O=P(NS(=O)(=O)c1ccc(Cl)cc1)(Oc1ccccc1)Oc1ccccc1	7.9	0.5	61.5*	5.5	58.6*	18.5*

Screening results from PubChem.
